The list is not random: actives were taken first. Their share in the collection is about 1.2%.
G6PDH counter: L. mesenteroides G6PDH inhibition counter-screen; inhibition, % at 5 µM; hit rate 0.12% among 200,000; Purified L. mesenteroides G6PDH, diaphorase/resazurin coupled fluorescence, 45 min; in the data active means inhibition above about 50%
TbHK1 inh: T. brucei hexokinase 1 inhibition; recombinant TbHK1, G6PDH-coupled NADH A340; inhibition, % at 10 µM; hit rate 0.11% among 220,000;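 active means inhibition of 50% or more in the single-dose primary screen; inactive means inhibition below 50%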
PfGluPho inh: PfG6PD (Plasmodium falciparum) enzyme inhibition. PfGluPho enzyme, NADPH resazurin-diaphorase fluorescence. inhibition, % at 20 µM. hit rate 0.78% among 350,000;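 active means inhibition reaching at least a set limit at 20 µM in the primary screen, cut at about 59% in these data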;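 further: 0% = DMSO wells with substrate and 100% = DMSO wells lacking glucose-6-phosphate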
HKDC1 inh: blocks human hexokinase HKDC1 activity. Q2TB90. recombinant HKDC1, G6PDH/diaphorase resazurin coupled fluorescence. inhibition, % at 20 µM. hit rate 0.16% among 340,000;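 active means inhibition above about 35% when tested at 20 µM, limit read from the data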;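 further: plate controls were DMSO wells with enzyme for no effect and DMSO wells lacking enzyme for full effect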
Target sequence (Q2TB90 whole entry, looked up): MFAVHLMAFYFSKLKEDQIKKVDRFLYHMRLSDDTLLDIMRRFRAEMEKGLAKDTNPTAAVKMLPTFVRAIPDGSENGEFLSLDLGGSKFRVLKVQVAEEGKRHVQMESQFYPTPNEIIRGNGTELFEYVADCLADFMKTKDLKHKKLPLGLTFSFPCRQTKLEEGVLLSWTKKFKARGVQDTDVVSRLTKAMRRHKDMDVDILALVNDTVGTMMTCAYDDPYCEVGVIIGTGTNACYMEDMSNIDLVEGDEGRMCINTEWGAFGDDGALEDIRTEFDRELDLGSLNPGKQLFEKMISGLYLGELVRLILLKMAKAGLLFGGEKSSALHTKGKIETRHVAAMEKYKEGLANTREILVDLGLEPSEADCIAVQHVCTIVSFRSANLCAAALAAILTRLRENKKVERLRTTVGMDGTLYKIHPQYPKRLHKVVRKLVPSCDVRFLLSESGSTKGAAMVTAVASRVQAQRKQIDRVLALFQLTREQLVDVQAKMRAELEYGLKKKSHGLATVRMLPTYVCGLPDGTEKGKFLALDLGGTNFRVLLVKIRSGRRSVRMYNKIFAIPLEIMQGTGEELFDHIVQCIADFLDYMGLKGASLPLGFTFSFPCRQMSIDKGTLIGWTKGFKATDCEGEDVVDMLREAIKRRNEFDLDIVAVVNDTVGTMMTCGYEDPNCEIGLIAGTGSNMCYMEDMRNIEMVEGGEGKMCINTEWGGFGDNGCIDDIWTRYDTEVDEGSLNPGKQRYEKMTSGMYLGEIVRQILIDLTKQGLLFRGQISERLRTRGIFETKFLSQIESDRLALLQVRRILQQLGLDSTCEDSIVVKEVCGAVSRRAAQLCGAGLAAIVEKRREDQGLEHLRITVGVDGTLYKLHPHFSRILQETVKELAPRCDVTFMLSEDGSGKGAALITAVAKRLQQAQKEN
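Material – in-house recombinant HK5 (HKDC1) enzyme · Quantity – HKDC1 at 5 µg/mL · Buffer or medium – pH 8.0 Tris buffer with 10 mM MgCl2 · Reagent – glucose with 1 mM ATP · Dosing – single 20 µM dose · Times – reaction time 90 min, room temperature, protected from light · Technique – resorufin fluorescence at 613 nm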
Diaph inh CS: counter-screen for diaphorase-based assays: diaphorase inhibitors and chemical oxidizers | diaphorase resazurin-to-resorufin fluorescence, NADH, 16 min; bacterial (C. kluyveri) enzyme, not human | inhibition, % at 20 µM | hit rate 0.69% among 190,000 | AID 1217;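 active means primary screen inhibition at 20 µM above a set limit, cut at about 50% in these data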;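 further: plate controls were DMSO with full reaction for no effect and wells lacking NADH for full effect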
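System: Diaphorase enzyme from Clostridium kluyveri | Amount: Enzyme working solution with 0.14 U/mL diaphorase | Benchmarks: No-NADH positive control and DMSO neutral control | Signal: Fluorescence of resorufin formed from resazurin, Ex 544/Em 590 nm | Schedule: 16-min room-temperature incubation before reading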
PfGluPho conf: PfG6PD inhibition, single-dose confirmed; AID 504753; hit rate 34% among 2,400; shares compounds with PfGluPho inh; inhibition, % at 20 µM; recombinant PfGluPho, NADPH-diaphorase-resazurin fluorescence;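 active means inhibition of at least 50% at 20 µM in any single replicate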;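 further: 0% = DMSO with substrate and 100% = DMSO lacking glucose-6-phosphate substrate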
Diaphorase 10uM: diaphorase inhibition or oxidation at 10 uM NADPH. shares compounds with PfGluPho inh. diaphorase-coupled resazurin reduction, fluorescence, NADPH 10 uM. inhibition, % at 20 µM. hit rate 39% among 820. AID 504862;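 active means average inhibition reaching 50% or more with the compound at 20 µM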;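 further: resorufin red fluorescence formed as diaphorase reduces resazurin using NADPH; 0% = DMSO with enzyme and 100% = DMSO without enzyme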
Diaphorase 30uM: counter-screen for P. falciparum G6PD inhibitors: diaphorase inhibitors, oxidizers; shares compounds with PfGluPho inh; Diaphorase/resazurin coupled assay, resorufin fluorescence, 30 uM NADPH; inhibition, % at 20 µM; hit rate 29% among 820;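 active means inhibition averaging 50% or more, tested at 20 µM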;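 further: 0% = DMSO with enzyme and 100% = DMSO wells lacking diaphorase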
The depositor's hits bear a star; · = not tested or not shown.

SMILES	G6PDH counter	TbHK1 inh	PfGluPho inh	HKDC1 inh	Diaph inh CS	PfGluPho conf	others
COc1cccc(NC(=O)C2CC2(c2cccc(OC)c2)c2cccc(OC)c2)c1 (stereo not drawn)	2.1	2.0	111.3*	0.6	14.5	42.8
COc1cc(C(=S)N2CCN(c3cccc(Cl)c3)CC2)ccc1O	19.7	-0.7	48.3	1.9	23.1	20.2
O=S1(=O)c2ccc(Br)cc2N2CCC[C@H]2CN1Cc1ccccc1	·	·	72.7*	4.9	·	7.5
C=C(C)CCOC(=O)C(CC(=O)O)NCc1ccco1 (stereo not drawn)	·	7.3	-0.1	-7.9	·	·
Cc1cc([N+](=O)[O-])nn1CCCC(=O)Nc1sc2c(c1C(N)=O)CCCC2	-8.0	-7.2	67.0*	-13.6	8.3	31.7
CN1C(=O)CSc2ccc(NC(=O)N3CCc4ccccc43)cc21	3.7	1.1	86.8*	-4.1	-0.9	59.5*	Diaphorase 10uM=45.2;Diaphorase 30uM=35.3
COc1ccc(OC)c(/C=N/NC(=O)CNC(=O)c2cccc3ccccc23)c1	·	·	98.7*	-0.6	·	73.9*	Diaphorase 10uM=63.4*;Diaphorase 30uM=61.7*
Cn1nccc1C(=O)NC1CCCc2c1cnn2-c1ccc(C(C)(C)C)cc1 (stereo not drawn)	·	·	7.9	2.4	·	·
O=C1c2ccccc2-c2onc3ccc(NCc4ccco4)c1c23	49.0	-1.0	73.7*	23.4	41.8	25.3
Cc1[nH]c(-c2ccccn2)nc(=S)c1Cl	·	-9.0	68.6*	4.3	·	4.9
CCn1c(SCC(=O)c2cc(C)n(-c3ccc(C(=O)OC)cc3)c2C)nnc1-c1cccnc1	-3.0	-12.2	90.3*	0.4	2.7	36.9
COC(=O)c1c(NS(=O)(=O)c2ccccc2)csc1C	·	0.4	90.7*	9.0	·	78.0*	Diaphorase 10uM=71.7*;Diaphorase 30uM=55.8*
FC(F)(F)c1ccccc1NC(=S)N1CCCC1	·	-1.2	-7.2	4.3	·	·
CCCNC(=O)N(C)C[C@@H]1Oc2cc(C#CC(C)(C)O)ccc2S(=O)(=O)N([C@H](C)CO)C[C@H]1C	·	·	-2.7	·	·	·
COc1ccc(C=Nc2cccnc2N)cc1	·	·	9.2	1.8	·	·
Cc1cc(C)n(Cc2ccc(Cl)cc2Cl)c(=O)c1S(=O)(=O)c1ccccc1	32.6	9.6	70.9*	6.2	18.3	21.1
S=C(c1ccc(-c2ccc(Cl)c(Cl)c2)o1)N1CCOCC1	-32.6	-14.5	32.3	-1.9	26.6	·
CN(CCCC(=O)Nc1ccc(Br)cc1F)S(=O)(=O)c1ccccc1	·	·	20.9	2.0	·	·
CC(C)CC(N)C(=O)OCc1ccc([N+](=O)[O-])cc1 (stereo not drawn)	·	4.3	6.6	-2.4	·	·
COc1ccccc1/C=N\NC(=O)c1c(C)nc2ccc(Cl)cn12	·	·	49.4	0.9	·	23.4
Cc1ccc(-c2nn(-c3ccc(F)cc3)cc2C(=O)N2CCN(C3CCS(=O)(=O)C3)CC2)cc1 (stereo not drawn)	·	·	1.4	-2.1	·	·
O=C(O)c1ccccc1NS(=O)(=O)c1cccc(-n2sc3ccccc3c2=O)c1	·	·	109.5*	14.8	·	105.2*	Diaphorase 10uM=-12.5;Diaphorase 30uM=-24.1
COC(=O)Sc1nc(N2CCOCC2)c2c(c1C#N)CC(C)(C)OC2	3.5	-13.1	49.6	5.2	13.6	21.1
COc1ccc(CCC(=O)Nc2c(C)n(C)n(-c3ccccc3)c2=O)cc1	4.1	-3.5	-10.0	-13.6	11.6	·
CN1C(=O)[C@H]2[C@@H](c3ccc(C(F)(F)F)cc3)N[C@]3(CCCN(Cc4ccc(Br)cc4)C3=O)[C@H]2C1=O	·	·	19.2	·	·	·
CN(CC(=O)Nc1ccccc1Cl)C(=O)COC(=O)/C=C/c1cccc(C(F)(F)F)c1	·	·	79.3*	-0.9	·	29.4

Screening data deposited in PubChem BioAssay by several laboratories.
